Measurements published in ChEMBL document CHEMBL1147841, “Synthesis and biological study of 2-amino-4-aryl-5-chloropyrimidine analogues as inhibitors of VEGFR-2 and cyclin dependent kinase 1 (CDK1)” (Bioorg Med Chem Lett, 2007).
pIC50: −log10 of the molar value.

How the values were obtained:
HeLa = assay: Antiproliferative activity against human HeLa cells; assay type: functional, cell-based
[1] = target: Vascular endothelial growth factor receptor 2 (Homo sapiens, UniProt P35968); assay: Inhibition of VEGFR2
Vascular endothelial growth factor receptor 2, sequence (P35968 whole entry): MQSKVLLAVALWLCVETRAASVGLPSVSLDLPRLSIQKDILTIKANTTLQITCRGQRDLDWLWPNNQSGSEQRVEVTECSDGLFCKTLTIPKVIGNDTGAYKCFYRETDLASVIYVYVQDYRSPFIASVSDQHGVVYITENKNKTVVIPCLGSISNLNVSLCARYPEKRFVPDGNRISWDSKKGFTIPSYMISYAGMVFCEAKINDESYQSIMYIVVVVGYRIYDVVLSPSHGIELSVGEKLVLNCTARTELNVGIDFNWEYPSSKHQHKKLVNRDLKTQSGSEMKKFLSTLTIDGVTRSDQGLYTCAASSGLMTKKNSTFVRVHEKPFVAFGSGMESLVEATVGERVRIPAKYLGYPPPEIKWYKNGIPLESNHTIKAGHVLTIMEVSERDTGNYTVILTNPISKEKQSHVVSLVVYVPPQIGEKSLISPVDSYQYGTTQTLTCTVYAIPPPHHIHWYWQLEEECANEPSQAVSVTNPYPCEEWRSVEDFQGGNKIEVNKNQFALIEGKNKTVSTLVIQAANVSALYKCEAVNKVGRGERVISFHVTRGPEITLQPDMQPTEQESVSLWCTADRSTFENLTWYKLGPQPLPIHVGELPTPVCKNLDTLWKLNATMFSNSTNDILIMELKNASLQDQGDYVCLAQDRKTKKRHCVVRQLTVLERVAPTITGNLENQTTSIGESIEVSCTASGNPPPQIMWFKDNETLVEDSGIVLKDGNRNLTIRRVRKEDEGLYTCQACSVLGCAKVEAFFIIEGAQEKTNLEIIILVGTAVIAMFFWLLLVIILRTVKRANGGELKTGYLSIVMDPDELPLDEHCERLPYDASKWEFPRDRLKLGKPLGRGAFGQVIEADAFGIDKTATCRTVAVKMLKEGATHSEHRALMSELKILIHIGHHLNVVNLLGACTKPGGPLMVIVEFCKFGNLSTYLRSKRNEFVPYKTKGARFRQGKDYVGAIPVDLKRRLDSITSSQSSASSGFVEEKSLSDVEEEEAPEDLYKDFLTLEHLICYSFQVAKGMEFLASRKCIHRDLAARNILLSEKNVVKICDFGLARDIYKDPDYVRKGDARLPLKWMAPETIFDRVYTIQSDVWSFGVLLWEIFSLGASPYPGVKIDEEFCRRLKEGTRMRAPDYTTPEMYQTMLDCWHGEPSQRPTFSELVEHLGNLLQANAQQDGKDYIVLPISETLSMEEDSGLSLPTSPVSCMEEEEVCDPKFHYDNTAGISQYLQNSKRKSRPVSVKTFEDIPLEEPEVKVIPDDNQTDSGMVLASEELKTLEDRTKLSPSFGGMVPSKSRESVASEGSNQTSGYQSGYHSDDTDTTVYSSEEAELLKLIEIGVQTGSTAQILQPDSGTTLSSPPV

[2] = target: Cyclin-dependent kinase 1 (Homo sapiens, UniProt P06493); assay: Inhibition of CDK1
Cyclin-dependent kinase 1, sequence (P06493 whole entry): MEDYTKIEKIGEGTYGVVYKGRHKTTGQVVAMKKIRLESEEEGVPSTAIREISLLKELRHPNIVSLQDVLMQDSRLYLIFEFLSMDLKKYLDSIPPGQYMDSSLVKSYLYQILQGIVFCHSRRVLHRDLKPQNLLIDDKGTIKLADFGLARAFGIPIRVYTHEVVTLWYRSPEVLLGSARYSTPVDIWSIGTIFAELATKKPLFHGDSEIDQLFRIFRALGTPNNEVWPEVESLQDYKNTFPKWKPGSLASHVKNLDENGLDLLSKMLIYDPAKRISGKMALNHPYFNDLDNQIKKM

A-375 = assay: Antiproliferative activity against human A375 cells; assay type: functional, cell-based
HCT-116 = assay: Antiproliferative activity against human HCT116 cells; assay type: functional, cell-based
[3] = Cmax in Sprague-Dawley rat at 2 mg/kg, iv; assay type: ADME, organism-based; set-up: dose 2 mg/kg, route intravenous; conditions: in vivo
In short: (§1)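 Male Sprague-Dawley rats were given single doses orally at 10 mg/kg in 0.5% Methocel and intravenously at 2 mg/kg in 10% Solutol. Plasma concentrations were followed to derive AUC (µM h), Cmax (µM), half-life (h), clearance (mL/min/kg), steady-state volume of distribution (L/kg) and oral bioavailability (%).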

[4] = Volume of distribution at steady state in Sprague-Dawley rat; assay type: ADME, organism-based; conditions: in vivo, read-out: Vss; in short: as §1
[5] = AUC in Sprague-Dawley rat at 10 mg/kg, po; assay type: ADME, organism-based; set-up: dose 10 mg/kg, route oral; conditions: plasma; in short: as §1
[6] = Half life in Sprague-Dawley rat at 10 mg/kg, po; assay type: ADME, organism-based; set-up: dose 10 mg/kg, route oral; conditions: in vivo; in short: as §1
[7] = Cmax in Sprague-Dawley rat at 10 mg/kg, po; assay type: ADME, organism-based; set-up: dose 10 mg/kg, route oral; conditions: in vivo; in short: as §1
[8] = Clearance in Sprague-Dawley rat; assay type: ADME, organism-based; conditions: in vivo; in short: as §1
[9] = AUC in Sprague-Dawley rat at 2 mg/kg, iv; assay type: ADME, organism-based; set-up: dose 2 mg/kg, route intravenous; conditions: plasma; in short: as §1
[10] = Bioavailability in Sprague-Dawley rat at 10 mg/kg, po; assay type: ADME, organism-based; conditions: in vivo; in short: as §1
[11] = Half life in Sprague-Dawley rat at 2 mg/kg, iv; assay type: ADME, organism-based; set-up: dose 2 mg/kg, route intravenous; conditions: in vivo; in short: as §1

Row | Structure (SMILES) | pIC50 (HeLa) | pIC50 [1] | pIC50 [2] | pIC50 (A-375) | pIC50 (HCT-116) | Cmax [3] | Vd [4] | AUC [5] | half-life [6] | Cmax [7] | clearance [8] | AUC [9] | bioavailability [10] | half-life [11]
1 | CN(C)CCc1ccc(Nc2ncc(Cl)c(-c3ccc(C(C)(C)N)cc3)n2)cc1 | 6.30 | 7.72 | 5.94 | 6.79 | 5.77 |  |  |  |  |  |  |  |  | 
2 | CN(C)CCc1ccc(Nc2ncc(Cl)c(-c3ccc4cc[nH]c4c3)n2)cc1 | 6.33 | 7.82 | 5.75 | 6.47 | 6.35 |  |  |  |  |  |  |  |  | 
3 | CN(C)CCc1ccc(Nc2ncc(Cl)c(-c3cccs3)n2)cc1 | 5.91 | 6.80 | 6.34 | 7.80 | 6.64 |  |  |  |  |  |  |  |  | 
4 | CC(C)(N)c1ccc(-c2nc(Nc3ccc(CCN4CCCC4)cc3)ncc2Cl)cc1 | 6.47 | 7.59 | 6.09 | 6.61 | 6.44 |  |  |  |  |  |  |  |  | 
5 | CN(C)CCc1ccc(Nc2ncc(Cl)c(-c3c[nH]c4ccccc34)n2)cc1 | 7.12 | 8.15 | 7.32 | 7.30 | 7.08 |  |  |  |  |  |  |  |  | 
6 | CN(C)CCc1ccc(Nc2ncc(Cl)c(-c3cccc4cc[nH]c34)n2)cc1 | 5.89 | 6.34 | 6.48 | 6.11 | 6.33 |  |  |  |  |  |  |  |  | 
7 | CC(C)(N)c1ccc(-c2nc(Nc3ccc(CCN4CCOCC4)cc3)ncc2Cl)cc1 | 5.52 | 6.83 | 5.56 | 5.50 | 5.49 |  |  |  |  |  |  |  |  | 
8 | CN(C)CCc1ccc(Nc2ncc(Cl)c(-c3cccc4[nH]ccc34)n2)cc1 | 6.53 | 6.67 | 6.27 | 6.68 | 7.08 |  |  |  |  |  |  |  |  | 
9 | CN1CCN(CCc2ccc(Nc3ncc(Cl)c(-c4c[nH]c5ccccc45)n3)cc2)CC1 | 5.48 | 8.15 | 6.74 | 5.41 | 5.52 |  |  |  |  |  |  |  |  | 
10 | CN(C)CCc1ccc(Nc2ncc(Cl)c(-c3ccc4[nH]ccc4c3)n2)cc1 | 6.22 | 6.99 | 6.07 | 7.52 | 6.49 |  |  |  |  |  |  |  |  | 
11 | CCN1CCN(CCc2ccc(Nc3ncc(Cl)c(-c4ccc5cc[nH]c5c4)n3)cc2)CC1 | 5.68 | 7.43 | 5.91 | 5.59 | 5.61 | 960 nM | 10.1 L/kg | 6.12 µM·h | 4.6 h | 590 nM | 25 mL/min/kg | 3.06 µM·h | 40% | 5.8 h
12 | CC(C)(N)c1ccc(-c2nc(Nc3cccc(Br)c3)ncc2Cl)cc1 | 5.47 | 6.46 | 5.98 | 5.58 | 5.43 |  |  |  |  |  |  |  |  | 
13 | Cc1nc(C)c(-c2nc(Nc3ccc(CCN(C)C)cc3)ncc2Cl)s1 | 6.37 | 6.10 | 6.36 | 6.40 | 6.41 |  |  |  |  |  |  |  |  | 
14 | Clc1cnc(Nc2ccc(CCN3CCCC3)cc2)nc1-c1ccc2cc[nH]c2c1 | 6.01 | 7.80 | 5.81 | 5.71 | 5.77 | 670 nM | 16.3 L/kg | 5.74 µM·h | 2.6 h | 720 nM | 51 mL/min/kg | 1.63 µM·h | 70% | 3.9 h
15 | CN1CCN(CCc2ccc(Nc3ncc(Cl)c(-c4ccc(C(C)(C)N)cc4)n3)cc2)CC1 | 6.09 | 7.12 | 5.79 | 6.06 | 5.89 |  |  |  |  |  |  |  |  | 
16 | CNCCc1ccc(Nc2ncc(Cl)c(-c3ccc(C(C)(C)N)cc3)n2)cc1 | 6.27 | 7.48 | 5.97 | 6.76 | 6.05 |  |  |  |  |  |  |  |  | 
17 | CN(C)CCc1ccc(Nc2ncc(Cl)c(-c3n[nH]c4ccccc34)n2)cc1 | 5.51 | 6.50 | 6.11 | 5.40 | 5.42 |  |  |  |  |  |  |  |  | 
18 | CC(C)(N)c1ccc(-c2nc(Nc3ccc(CCO)cc3)ncc2Cl)cc1 | 5.53 | 7.16 | 6.16 | 5.86 | 5.80 | 1430 nM | 10.7 L/kg | 7.65 µM·h | 4.5 h | 1110 nM | 34 mL/min/kg | 2.77 µM·h | 55% | 4.9 h
